The list is not random: actives were taken first. Their share in the collection is about 3.5%.
MrgX1 agonist = activates human MrgX1 receptor signaling | AID 588627 | MrgX1-HEK293 cells, Fluo-4 calcium fluorescence, agonist mode; active compounds read high | 310,000 compounds, 0.44% hits | Q96LB2 | B-score at 10 µM;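 active = calcium response B-score plate-corrected fluorescence ratio at least 3 library SD, with starting fluorescence B-score inside 5 SD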
Target sequence (Q96LB2 whole entry, looked up): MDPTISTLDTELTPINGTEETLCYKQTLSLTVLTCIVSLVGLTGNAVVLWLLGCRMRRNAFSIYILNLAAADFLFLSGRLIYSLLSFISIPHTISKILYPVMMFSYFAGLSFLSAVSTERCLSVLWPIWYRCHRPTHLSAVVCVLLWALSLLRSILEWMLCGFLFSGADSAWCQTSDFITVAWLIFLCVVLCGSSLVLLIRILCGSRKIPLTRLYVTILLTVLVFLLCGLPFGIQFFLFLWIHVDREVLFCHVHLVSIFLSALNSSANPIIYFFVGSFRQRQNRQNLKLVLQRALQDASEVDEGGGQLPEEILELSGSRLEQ
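Assay system: MrgX1-expressing HEK293 cells / Amount: fifteen thousand cells per well / Doses: test compound in the initial addition of three / Timing: cells plated overnight, dye loaded 0.5 h 37 °C, 0.5 h room temperature / Technique: kinetic calcium dye fluorescence, Fluo-4 NW / Control set: positive and negative controls per plate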
RGS4 inh = inhibitors of human RGS4 | 310,000 compounds, 0.45% hits | HEK293 M3R/RGS4 inducible, Fluo-4 calcium flux; active compounds read high; triggered by carbachol at its EC20 | B-score at 10 µM | AID 463165 | P49798;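 active = B-score, a plate-corrected calcium signal, over three deviations above library mean, with baseline fluorescence within five deviations of library mean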;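 note: RGS4 expression induced by doxycycline in cells with stable M3 receptor; B-score is computed from the integrated fluorescence ratio over baseline after carbachol; higher B-score means a larger calcium signal and so more RGS4 inhibition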
Target sequence (P49798 whole entry, looked up): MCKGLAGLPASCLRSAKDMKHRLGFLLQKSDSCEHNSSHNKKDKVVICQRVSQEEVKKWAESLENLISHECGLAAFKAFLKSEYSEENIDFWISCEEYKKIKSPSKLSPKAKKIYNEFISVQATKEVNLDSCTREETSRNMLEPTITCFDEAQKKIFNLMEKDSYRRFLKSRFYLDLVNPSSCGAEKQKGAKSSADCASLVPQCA
MrgX1 allo act = human MrgX1 positive allosteric modulation, primary screen | Q96LB2 | MrgX1-HEK293, Fluo-4 calcium flux, FDSS; active compounds read high | B-score at 10 µM | 310,000 compounds, 0.63% hits | AID 588675;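 active = plate-corrected calcium response at least 3 library SD above typical, normal starting fluorescence, not activating the receptor alone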;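 note: compound read alongside a low EC10 to EC30 dose of BAM8-22 agonist; peak minus trough fluorescence over baseline measured at the second addition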
MrgX1 antagonist = human MrgX1 receptor antagonism, primary screen | B-score at 10 µM | AID 588676 | MRGX1-HEK293 calcium flux, Fluo-4, BAM8-22 antagonism; active compounds read low | 310,000 compounds, 1.3% hits;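 active = calcium-response B-score plate-corrected more than 3 library SD below zero, starting fluorescence within 5 deviations, no agonist response on first addition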;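 note: peak minus trough fluorescence over baseline after final BAM8-22 challenge near maximal dose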
RGS4 pot = RGS4 potentiation or activation | HEK293 M3R/inducible RGS4, carbachol calcium flux Fluo4; active compounds read low | B-score at 10 µM | 310,000 compounds, 0.92% hits | AID 463111;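 active = B-score of the integrated calcium signal more than 4 SD below the library mean, with starting fluorescence not abnormally high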;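 note: negative B-score means reduced calcium response which marks RGS4 activation or potentiation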
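Test system: HEK293 cells with stable M3R and inducible RGS4; also added: carbachol at ECmax as muscarinic agonist stimulus; schedule: dye loading 30 min 37 °C, buffer rest 30 min RT; technique: kinetic calcium fluorescence imaging with Fluo4-AM dye, 2 µM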
MrgX1 allo conf = human MrgX1 positive allosteric modulation, re-confirmation; shares compounds with MrgX1 allo act; MrgX1-HEK293, Fluo-4 calcium fluorescence, FDSS; activation (ratio percentage), % at 10 µM; 1,200 compounds, 13% hits; AID 602413;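 active = ratio at least 3 SD above the weak peptide control, stable starting fluorescence, no direct agonism earlier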;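 note: compound followed by low BAM8-22 agonist challenge near EC20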
HEK293 Ca flux = activity in parental HEK293 cells lacking MrgX1; Fluo-4 calcium fluorescence, FDSS; shares compounds with MrgX1 antagonist; fluorescence ratio F(max-min)/F0 at 10 µM; 4,000 compounds, 2% hits;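 active = duplicate-averaged calcium fluorescence ratio at least three times the standard deviation of buffer wells, a nonspecific response in parental cells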
HEK293 Ca counter = counter-screen for MrgX1 allosteric activators: effect in parental HEK293 cells | AID 624114 | parental HEK293 calcium flux, Fluo-4 fluorescence ratio; active compounds read high | 4,000 compounds, 0.4% hits | fluorescence ratio F(max-min)/F0 at 10 µM | shares compounds with MrgX1 antagonist;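 active = calcium fluorescence ratio, averaged over duplicates, at least 3 SD of the buffer-well ratio, meaning a nonspecific response in receptor-free cells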;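 note: untransfected parental HEK293 lacking MrgX1 used as counterscreen for MrgX1 allosteric activators; fluorescence change taken during the second addition on a kinetic imager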
HEK293 Ca cntr2 = counter-screen for MrgX1 activators: effect in parental HEK293 cells; Fluo-4 calcium fluorescence (FDSS); active compounds read high; fluorescence ratio F(max-min)/F0 at 10 µM; 4,000 compounds, 8.7% hits; shares compounds with MrgX1 antagonist;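 active = calcium fluorescence ratio at least three times the spread of buffer wells, meaning a non-specific response in parental cells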
Numbers stand for hits; . = inactive; / = no result given.

SMILES	MrgX1 agonist	RGS4 inh	MrgX1 allo act	MrgX1 antagonist	RGS4 pot	MrgX1 allo conf	HEK293 Ca flux	HEK293 Ca counter	HEK293 Ca cntr2
Cc1ccc(Oc2ncnc3sccc23)cc1	.	.	17.1	.	.	2.5%	.	.	.
CCN(CC)S(=O)(=O)c1cccc(NC(=O)CNc2cccc(S(=O)(=O)N3CCOCC3)c2)c1	.	.	.	.	.	/	/	/	/
CCn1cc(C(=O)NCCc2ccc(C)cc2)c(=O)c2cc(S(=O)(=O)N(C)C)ccc21	.	.	.	.	.	/	/	/	/
Cc1sc2ncn(C(C)C(=O)OC3CCCCC3)c(=O)c2c1C (centres undefined)	.	.	9.2	.	.	.	.	.	.
Cc1ccc(-c2noc(C3CCCN(C(=O)c4ccccc4Br)C3)n2)cc1 (centres undefined)	.	.	.	.	.	/	/	/	/
O=S(=O)(Nc1ncnc2scc(-c3ccc(F)cc3)c12)c1cc(F)ccc1F	.	.	11.9	.	.	.	.	.	.
C/C(=N/OCC(=O)Nc1ccc(C)cc1C)c1cccs1	.	.	27.2	.	.	3.9%	.	.	.
N#Cc1nc(-c2ccc(F)cc2)oc1NCc1ccccc1	.	.	.	.	.	/	/	/	/
O=C(CSc1nc2ccccc2c(=O)n1CC1CCCO1)NCC1CCCO1 (centres undefined)	.	.	8.2	.	.	.	.	.	.
O=C(Nc1nc2c(F)cc(F)cc2s1)c1ccco1	.	.	16	.	.	.	.	.	.
Cc1ccc(-n2c(C)cc(C(=O)CSc3nncs3)c2C)cc1	.	.	7	.	.	2.1%	.	.	.
O=C(CCc1nc(-c2ccccc2)c(-c2ccccc2)o1)OCc1ccc(Br)cc1	.	.	20	.	.	.	.	.	.
CCNc1nc(Oc2ccc(OC)cc2)cc(C(F)(F)F)n1	.	.	10	.	.	.	.	.	.
CCN(CC)S(=O)(=O)c1ccc2nc(SC)sc2c1	.	.	12.8	.	.	.	.	.	.
C#CCn1c(S(=O)(=O)Cc2ccccc2Cl)nc(-c2ccccc2)c1-c1ccccc1	.	.	.	.	.	/	/	/	/
CC(C)=C1C(=O)NN(c2cccc(Cl)c2)C1=O	.	.	.	.	.	/	/	/	/
O=S(=O)(c1ccccc1Br)N1CCN(c2ncccn2)CC1	.	.	6.7	.	.	.	.	.	.
CC(=O)N1CCN(Cc2nc3cc(NC(=O)c4cccc(Br)c4)ccc3n2C)CC1	.	.	.	.	.	/	/	/	/
CC(=O)Cc1nsc(NC(=O)c2ccc(-c3cccc(Cl)c3)o2)n1	.	.	13	.	.	15%	.	.	.
O=C(NCCCN1CCOCC1)c1cc(-c2cccc(Br)c2)nc2ccccc12	.	.	.	.	.	/	/	/	/
CC1(c2nnc(-c3ccc(F)cc3)o2)CC(c2c(Cl)cccc2Cl)=NO1 (centres undefined)	.	.	.	.	.	/	/	/	/
CC1(C)N=C(N)N=C(N)N1c1ccccc1	.	.	.	.	.	/	/	/	/
CCc1ccc(C(=O)N/N=C/c2ccc(Cl)cc2Cl)nc1	.	.	.	.	.	/	/	/	/
COc1ccccc1-n1c(C)cc(/C=C2/C(=N)N3C(=NC2=O)SN=C3S(C)(=O)=O)c1C	.	.	21	.	.	.	.	.	.
C[C@H](C(O)c1ccccc1)N(C)C(=O)CN (some centres undefined)	.	.	.	.	.	/	/	/	/
SMILES	MrgX1 agonist	RGS4 inh	MrgX1 allo act	MrgX1 antagonist	RGS4 pot	MrgX1 allo conf	HEK293 Ca flux	HEK293 Ca counter	HEK293 Ca cntr2
COc1cccc(NC(=O)NNC(=O)c2ccc3c(c2)NC(=O)C(C)(C)O3)c1	.	.	.	.	.	/	/	/	/
Nc1ncnc2nc(N3CCN(C(=O)c4ccccc4)CC3)[nH]c12	.	.	17	.	.	.	.	.	.
COc1ccccc1Nc1nc(N)nc(CN2CCN(c3ccccc3)CC2)n1	.	.	.	.	.	/	/	/	/
Cc1ccc(C(=O)NCCCNC(=O)COc2ccccc2Cl)cn1	.	.	.	.	.	/	/	/	/
COc1ccc(CC(=O)NC(=S)Nc2cccc(CO)c2)cc1	.	.	7.2	.	.	.	.	.	.
Fc1cccc(-c2cc3nc4c(c(N5CCC6(CC5)OCCO6)n3n2)CCCC4)c1	.	.	7.6	.	.	.	.	.	.
C=C(C)COc1ccc(-c2[nH]ncc2-c2ccccc2)c(O)c1	.	.	16	.	.	14%	.	.	.
Cc1ccc(S(=O)(=O)N2CCOCC2)cc1NC(=O)COC(=O)c1ccc2c(c1)OCCO2	.	.	.	.	.	/	/	/	/
CC(=NCCc1ccccc1)C1=C(O)C(c2ccccc2)OC1=O (centres undefined)	.	.	.	.	.	/	/	/	/
O=C(c1ccco1)N(CCC(c1ccccc1)c1ccco1)Cc1ccccc1 (centres undefined)	.	.	.	.	.	/	/	/	/
O=C(Nc1cccc(S(=O)(=O)N2CCCCC2)c1)C1CCC1	.	.	.	.	.	/	/	/	/
CC(=O)c1sc2nc(-c3cccs3)ccc2c1N	.	.	.	.	.	/	/	/	/
N#Cc1c(/N=C/C=C/c2ccccc2)sc2c1CCCC2	.	.	8	.	.	.	.	.	.
CC1CCCN(c2nc3c(c(=O)n(C)c(=O)n3C)n2Cc2ccccc2)C1 (centres undefined)	.	.	7.09	.	.	.	.	.	.
O=C(Cn1nnc2ccccc21)NCc1ccccc1	.	.	7.2	.	.	.	.	.	.
COc1cc([N+](=O)[O-])cc(/C=N/NC(=O)c2cc(C)nc3ccccc23)c1O	.	.	.	.	.	/	/	/	/
O=C(Nc1nc2c(s1)CCCC2)c1cc2n(n1)C(C(F)(F)F)CC(C1CC1)N2 (centres undefined)	.	.	.	.	.	/	/	/	/
O=C(Nc1csc(Cc2c(Cl)cccc2Cl)n1)NN1CCOCC1	.	.	.	.	.	/	/	/	/
CC(CNC(=O)CN1C(=O)c2cccnc2Oc2ccc(Cl)cc21)c1ccccc1 (centres undefined)	.	.	12.4	.	.	.	.	.	.
CC1CCCCC1Nc1nc2ccc(Cl)cc2n2cnnc12 (centres undefined)	.	.	9.19	.	.	.	.	.	.
COc1ccccc1NC(=O)c1ccccc1NS(=O)(=O)c1cccs1	.	.	54	.	.	29%	.	.	.
COc1cccc(/C=C(\C#N)c2nc3ccccc3[nH]2)c1OCC(=O)O	.	.	.	.	.	/	/	/	/
Cc1cc(C(=O)CN2C(=O)NC3(CCC(C)CC3)C2=O)c(C)n1C (centres undefined)	.	.	12	.	.	.	.	.	.
O=C(NCc1ccccc1Cl)c1cccc(NC(=O)c2ccccc2)c1	.	.	.	.	.	/	/	/	/
COc1cccc(OC)c1C(=O)Nc1cccc(-c2nc3ccccc3[nH]2)c1	.	.	7.07	.	.	.	.	.	.

Bioassay records (PubChem)
